The target in data set [1] is Voltage-gated inwardly rectifying potassium channel KCNH2 (Homo sapiens, UniProt Q12809). Kind of data set: Displacement of [3H]dofetilide from hERG expressed in HEK cells. In kind it is cell-based, HEK293.
The nature of data set [2]: Drug level in rat plasma at 5 mg/kg, po after 1 hr. In kind it is ADME, organism-based. Also on record: dose 5 mg/kg, route oral. The essentials: (§1)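 Rats given 5 mg/kg po, with a radiolabeled selective 5-HT2A ligand co-administered; drug concentrations in plasma and brain measured at 1 h after dosing.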
The target of data set [3] is 5-hydroxytryptamine receptor 2A (Homo sapiens, UniProt P28223). Kind of data set: Displacement of [3H]ketanserin from human 5HT2A receptor expressed in CHO cells. The class given is cell-based. (In general: Loss of bound radioactivity is the signal in a displacement assay; it reports binding, not function.)
Data set [4] can be described thus: Drug level in rat brain at 5 mg/kg, po after 1 hr. The class given is ADME, organism-based. The following applies: read-out: Drug uptake. Also on record: dose 5 mg/kg, route oral. An outline of the steps: as §1
The next data set relates to Rattus norvegicus. Kind of data set: Receptor occupancy ex vivo by displacement of tritiated radioligand from 5HT2A receptor in rat at 5 mg/kg, po. In kind it is functional. An outline of the steps:
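Rats dosed 5 mg/kg po; [3H] selective 5-HT2A radioligand (6 lCi) given by tail vein injection. Read at 1 h. Occupancy (%) = 100 − [100·(compound counts/vehicle counts)], with vehicle counts taken as total binding.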

Data set [5] concerns the target T1, 5-hydroxytryptamine receptor 2C (Homo sapiens, UniProt P28335).
T1 sequence (P28335 whole entry): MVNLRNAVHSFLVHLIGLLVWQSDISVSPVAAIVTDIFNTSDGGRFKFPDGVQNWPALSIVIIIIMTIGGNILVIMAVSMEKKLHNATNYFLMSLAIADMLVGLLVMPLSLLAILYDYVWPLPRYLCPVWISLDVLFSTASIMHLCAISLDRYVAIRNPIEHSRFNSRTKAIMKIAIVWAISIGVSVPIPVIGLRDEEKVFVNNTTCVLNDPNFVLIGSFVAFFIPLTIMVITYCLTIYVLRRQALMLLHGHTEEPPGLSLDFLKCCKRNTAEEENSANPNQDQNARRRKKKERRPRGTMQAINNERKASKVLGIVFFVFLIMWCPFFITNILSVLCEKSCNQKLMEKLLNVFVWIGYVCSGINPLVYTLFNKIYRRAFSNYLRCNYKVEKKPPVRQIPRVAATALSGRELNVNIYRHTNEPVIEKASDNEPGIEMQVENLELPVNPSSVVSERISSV
Kind of data set: Displacement of [3H][…] from human 5HT2C receptor expressed in CHO cells. The class given is cell-based.

The next data set concerns the target D(2) dopamine receptor (Homo sapiens, UniProt P14416). Kind of data set: Displacement of [3H]spiperone from human dopamine D2 receptor expressed in CHO cells. In kind it is cell-based.
Data set [6] deals with Serotonin 2 receptors; 5-HT2a & 5-HT2c (Homo sapiens) (UniProt P28223+P28335). Briefly: Selectivity for human 5HT2A receptor over human 5HT2C receptor.
Chain of Serotonin 2 receptors; 5-HT2a & 5-HT2c (Homo sapiens) (P28223 whole entry, looked up, one chain of several): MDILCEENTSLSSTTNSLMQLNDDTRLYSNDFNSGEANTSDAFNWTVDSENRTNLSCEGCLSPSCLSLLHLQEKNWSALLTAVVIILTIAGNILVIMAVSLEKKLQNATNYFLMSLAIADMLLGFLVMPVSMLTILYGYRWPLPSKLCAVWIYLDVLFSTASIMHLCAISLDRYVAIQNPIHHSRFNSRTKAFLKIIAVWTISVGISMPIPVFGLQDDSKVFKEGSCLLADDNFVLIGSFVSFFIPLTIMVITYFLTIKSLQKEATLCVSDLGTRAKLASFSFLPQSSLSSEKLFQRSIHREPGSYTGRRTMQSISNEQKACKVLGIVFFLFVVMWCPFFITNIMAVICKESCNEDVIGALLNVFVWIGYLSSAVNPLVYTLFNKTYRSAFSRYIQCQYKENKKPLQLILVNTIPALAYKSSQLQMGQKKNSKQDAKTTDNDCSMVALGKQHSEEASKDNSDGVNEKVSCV

Chain of D(2) dopamine receptor (P14416 whole entry): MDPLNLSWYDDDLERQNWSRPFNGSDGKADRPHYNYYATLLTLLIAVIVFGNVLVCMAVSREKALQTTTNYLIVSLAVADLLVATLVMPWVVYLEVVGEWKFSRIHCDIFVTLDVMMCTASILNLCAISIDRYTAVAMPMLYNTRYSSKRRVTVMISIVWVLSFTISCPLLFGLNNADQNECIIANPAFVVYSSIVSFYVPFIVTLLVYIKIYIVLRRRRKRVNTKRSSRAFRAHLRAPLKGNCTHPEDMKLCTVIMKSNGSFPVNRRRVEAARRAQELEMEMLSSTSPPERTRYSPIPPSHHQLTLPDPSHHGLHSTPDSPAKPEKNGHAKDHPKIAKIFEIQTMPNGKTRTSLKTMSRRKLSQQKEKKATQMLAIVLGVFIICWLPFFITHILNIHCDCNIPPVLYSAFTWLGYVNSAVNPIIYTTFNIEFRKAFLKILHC
Chain of Voltage-gated inwardly rectifying potassium channel KCNH2 (Q12809 whole entry): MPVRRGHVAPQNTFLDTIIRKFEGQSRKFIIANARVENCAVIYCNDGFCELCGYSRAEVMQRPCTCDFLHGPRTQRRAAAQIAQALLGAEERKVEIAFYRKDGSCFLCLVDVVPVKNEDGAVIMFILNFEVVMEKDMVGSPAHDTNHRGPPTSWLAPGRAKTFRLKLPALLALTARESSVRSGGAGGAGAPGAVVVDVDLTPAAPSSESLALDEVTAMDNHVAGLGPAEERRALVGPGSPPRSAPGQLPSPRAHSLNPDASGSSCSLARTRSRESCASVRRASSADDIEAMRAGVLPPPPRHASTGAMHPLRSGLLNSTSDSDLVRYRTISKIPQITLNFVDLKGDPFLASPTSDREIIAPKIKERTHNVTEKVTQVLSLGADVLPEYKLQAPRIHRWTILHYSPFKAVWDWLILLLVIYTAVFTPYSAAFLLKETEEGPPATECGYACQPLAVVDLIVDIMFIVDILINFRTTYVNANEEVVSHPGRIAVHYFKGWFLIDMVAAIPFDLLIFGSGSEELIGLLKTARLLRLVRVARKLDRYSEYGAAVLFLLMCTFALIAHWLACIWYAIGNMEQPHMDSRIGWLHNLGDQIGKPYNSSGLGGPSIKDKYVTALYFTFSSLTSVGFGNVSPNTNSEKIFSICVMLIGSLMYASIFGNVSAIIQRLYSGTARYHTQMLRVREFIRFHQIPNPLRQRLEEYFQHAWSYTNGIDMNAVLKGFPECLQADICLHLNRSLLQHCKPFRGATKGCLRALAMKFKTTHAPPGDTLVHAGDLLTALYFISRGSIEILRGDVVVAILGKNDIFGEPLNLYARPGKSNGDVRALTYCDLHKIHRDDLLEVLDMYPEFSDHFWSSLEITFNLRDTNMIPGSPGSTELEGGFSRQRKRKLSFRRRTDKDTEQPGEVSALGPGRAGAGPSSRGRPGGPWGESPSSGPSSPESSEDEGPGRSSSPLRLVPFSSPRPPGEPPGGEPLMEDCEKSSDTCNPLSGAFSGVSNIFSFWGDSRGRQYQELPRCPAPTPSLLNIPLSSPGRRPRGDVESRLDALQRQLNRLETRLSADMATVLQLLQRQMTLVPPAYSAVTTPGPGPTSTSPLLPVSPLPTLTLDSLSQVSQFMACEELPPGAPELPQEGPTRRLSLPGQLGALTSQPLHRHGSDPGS
Chain of 5-hydroxytryptamine receptor 2A (P28223 whole entry): as the sequence (P28223 whole entry, looked up, one chain of several) above

As a reminder, the Ki is the dissociation constant of the complex between target and ligand, obtained from inhibition or displacement. A low value points to higher affinity. `[O-][S+](c1ccccc1)c1ccc(/C=C/c2ccc(F)cc2F)nc1` (stereo in doubt; 30) [listing 1 of 2 here]: the Ki is 2.8 µM in data set [1], 0.79 nM in data set [3], 30 nM in data set [5] and over 2000 nM on D(2) dopamine receptor (cho). Besides, the concentration at 1 h in data set [2] was 230 nM; in data set [4], 1070 nM. In the data set on Rattus norvegicus, this compound registered an Activity of 90%.
For the compound `O=S(=O)(c1ccc(/C=C/c2ccccc2O)nc1)c1ccccc1F`, the Ratio Ki in data set [6] was 220. Also, the inhibitory constant (Ki) was 1.4 µM in data set [1], 3.6 nM in data set [3], 810 nM in data set [5] and over 2000 nM at D(2) dopamine receptor.
On to `O=S(=O)(c1ccc(F)cc1)c1ccc(/C=C/c2ccc(F)cc2)nc1`, for which the Ki is 17 nM in data set [3], over 4000 nM in data set [5] and over 1000 nM on D(2) dopamine receptor.
Consider `O=S(=O)(c1ccc(/C=C/c2ccncc2)nc1)c1ccccc1F`, for which the Ratio Ki in data set [6] was over 5. Moreover, the Ki was 4.2 µM in data set [1], 790 nM in data set [3], over 4000 nM in data set [5] and over 2000 nM on D(2) dopamine receptor.
Consider `O=S(=O)(c1ccc(F)cc1)c1ccc(/C=C/c2ccc(F)cc2)cn1`, for which, in data set [6], the Ratio Ki is over 140. The Ki was 3.3 µM in data set [1], 28 nM in data set [3], over 4000 nM in data set [5] and over 1000 nM on D(2) dopamine receptor.
For `O=S(=O)(c1ccc(F)cc1)C1(F)CCN(CCc2ccc(F)cc2F)CC1`, the Ratio Ki in data set [6] amounted to 460. In addition, the affinity in data set [1], expressed as Ki, was 5.6 µM.
In the case of `[O-][S+](c1ccccc1)c1ccc(/C=C/c2ccc(F)cc2F)nc1` (single isomer, unassigned; form 2) [listing 1 of 2 here], the Ratio Ki in data set [6] worked out at 36.
In the case of `[O-][S+](c1ccc(/C=C/c2ccc(F)cc2)nc1)c1ccccc1F` (configuration not stated), the Ratio Ki in data set [6] stood at 35. Further, the Ki in data set [1] is 2.9 µM; in data set [3], 4.6 nM; in data set [5], 160 nM; at D(2) dopamine receptor, over 2000 nM.
For `O=S(=O)(c1ccc(/C=C/c2ccc(F)cc2F)nc1)c1ccccc1F` the same measures were 160, over 9 µM, 2.6 nM, 410 nM and over 1000 nM.
Take `N#Cc1cc(F)ccc1/C=C/c1ccc(S(=O)(=O)c2ccccc2F)cn1`: the Ratio Ki in data set [6] amounted to 2.1. For the same compound, the Ki is 1.5 µM in data set [1], 9.9 nM in data set [3], 19 nM in data set [5] and over 2000 nM on D(2) dopamine receptor.
Taken in the same sequence, the figures for `O=S(=O)(c1ccc(/C=C/c2ccc(F)cc2Cl)nc1)c1ccccc1F` were 36, 4.8 µM, 1.8 nM, 64 nM and over 2000 nM.
For `[O-][S+](c1ccc(/C=C/c2ccc(F)cc2F)nc1)c1ccccc1F` (configuration not stated), the Ki is 3.5 nM in data set [3], 43 nM in data set [5] and over 2000 nM at D(2) dopamine receptor.
Consider `[O-][S+](c1ccccc1)c1ccc(/C=C/c2ccc(F)cc2F)nc1` (stereo in doubt; 30) [listing 2 of 2 here], for which, in data set [6], the Ratio Ki came to 38.
Consider `[O-][S+](c1ccccc1)c1ccc(/C=C/c2ccc(F)cc2F)nc1` (single isomer, unassigned; form 2) [listing 2 of 2 here], for which the inhibition constant (Ki) in data set [1] is 6.5 µM; in data set [3] it was 0.7 nM; in data set [5], 25 nM; at D(2) dopamine receptor it was over 2000 nM.
With `O=S(=O)(c1ccc(/C=C/c2ccc(F)cc2)nc1)c1cccc(F)c1`, in data set [6], the Ratio Ki was over 420. Moreover, the inhibitory constant (Ki) was over 9 µM in data set [1], 9.6 nM in data set [3], over 4000 nM in data set [5] and over 1000 nM on D(2) dopamine receptor.
`O=S(=O)(c1ccc(F)cc1)c1ccc(CCc2ccc(F)cc2)nc1`: the Ki in data set [3] is 23 nM; in data set [5], 2700 nM; at D(2) dopamine receptor, over 1000 nM.
As for `O=S(=O)(c1ccc(/C=C/c2ccccc2F)nc1)c1ccccc1F`, in data set [6], the Ratio Ki is over 1500. Further, the inhibition constant Ki in data set [1] is over 9 µM; in data set [3] it was 2.6 nM; in data set [5], over 4000 nM; on D(2) dopamine receptor, over 2000 nM.
As for `O=S(=O)(c1ccc(F)cc1)c1ccc(CCc2ccc(F)cc2)cn1`, the Ratio Ki in data set [6] is over 210. For the same compound, the Ki in data set [1] was 6.9 µM; in data set [3], 19 nM; in data set [5] it was over 4000 nM; on D(2) dopamine receptor, over 1000 nM.
For the compound `[O-][S+](c1ccccc1)c1ccc(/C=C/c2ccc(F)cc2F)nc1` (single isomer, unassigned; form 1) [listing 1 of 2 here], the Ratio Ki in data set [6] amounted to 80.
In the case of `[O-][S+](c1ccccc1)c1ccc(/C=C/c2ccc(F)cc2)nc1` (configuration not stated), in data set [6], the Ratio Ki came out at 26. Besides, the Ki in data set [1] is 3.9 µM; in data set [3] it was 7.7 nM; in data set [5], 200 nM; on D(2) dopamine receptor, over 2000 nM.
For `O=S(=O)(c1ccc(/C=C/c2ccc(F)cc2)nc1)c1ccccc1F`, in data set [6], the Ratio Ki was over 740. Moreover, the inhibitory constant (Ki) in data set [1] is over 9 µM; in data set [3] it was 5.4 nM; in data set [5], over 4000 nM; at D(2) dopamine receptor, over 1000 nM.
On to `[O-][S+](c1ccccc1)c1ccc(/C=C/c2ccc(F)cc2F)nc1` (single isomer, unassigned; form 1) [listing 2 of 2 here], for which the Ki is 4.2 µM in data set [1], 30 nM in data set [3], 2400 nM in data set [5] and over 2000 nM on D(2) dopamine receptor (cho).
In the case of `O=S(=O)(c1ccccc1)c1ccc(/C=C/c2ccc(F)cc2)nc1`, the Ratio Ki in data set [6] was over 540. Moreover, the Ki was over 9 µM in data set [1], 7.4 nM in data set [3], over 4000 nM in data set [5] and over 1000 nM on D(2) dopamine receptor.
Turning to `O=S(=O)(c1ccccc1)c1ccc(/C=C/c2ccc(F)cc2F)nc1`, the values for the concentration at 1 h in data set [2] and in data set [4] were 80 nM and 180 nM, respectively. Besides, the Ki in data set [3] is 0.86 nM; in data set [5], over 4000 nM; on D(2) dopamine receptor it was over 2000 nM. In addition, the Activity in the data set on Rattus norvegicus turned out to be 45%.
As for `O=S(=O)(c1ccc(/C=C/c2ccc(F)cc2O)nc1)c1ccccc1F`, the Ratio Ki in data set [6] was 3000. In addition, the Ki in data set [1] is 2.1 µM; in data set [3], 0.19 nM; in data set [5], 580 nM; on D(2) dopamine receptor it was over 2000 nM.
As for `COc1cc(F)ccc1/C=C/c1ccc(S(=O)(=O)c2ccccc2F)cn1`, the Ki was 65 nM in data set [3] and over 2000 nM on D(2) dopamine receptor.
Turning to `O=S(=O)(c1ccc(/C=C/c2cccc(F)c2)nc1)c1ccccc1F`, the Ratio Ki in data set [6] was over 27. The Ki in data set [1] was over 9 µM; in data set [3], 150 nM; in data set [5], over 4000 nM; on D(2) dopamine receptor, over 2000 nM.
As to `Cc1cc(F)ccc1/C=C/c1ccc(S(=O)(=O)c2ccccc2F)cn1`, the Ratio Ki in data set [6] came out at 27. The Ki in data set [1] was 5 µM; in data set [3], 8.2 nM; in data set [5], 220 nM; on D(2) dopamine receptor it was over 2000 nM.

Source of the values: ChEMBL document CHEMBL1139157, “2,5-Disubstituted pyridines: the discovery of a novel series of 5-HT2A ligands” (Bioorg Med Chem Lett, 2007).
